Values after ≈ are worked out from the molar mass of the structure shown. Peptide text beside a SMILES is read from it.
Key:
Escherichia coli = test: Compound tested for in vitro susceptibility against ATCC strain 25922 of Escherichia coli; format: functional; conditions: ATCC25922
Outline: (§1)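 Microbroth dilution in Tryptic Soy Broth; inoculum 5×10^5 CFU/mL; plates incubated at 37 °C for 18-20 h; value reported as minimal inhibitory concentration (µg/mL).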

[1] = Hemolytic activity towards human erythrocytes is evaluated for magainin 2 at peptide concentration of 100 µg/mL; format: functional
Outline: (§2)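 Washed human erythrocytes from healthy volunteers (3 mL packed cells, PBS pH 7.4 washes, diluted to 20 mL) exposed to peptide in PBS at 25-200 µg/mL, 30 min at 37 °C; supernatant absorbance at 576 nm after centrifugation; 0.1% Triton X-100 taken as 100% hemolysis; duplicates.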

[2] = system: Acinetobacter calcoaceticus subsp. anitratus; test: Compound tested for the antimicrobial activity against Acinetobacter anitratus; format: functional, aeinetobacter anitrotap
Outline: (§3)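 MIC by microbroth dilution in Tryptic Soy Broth; inoculum 5×10^5 CFU/mL; plates incubated 18-20 h at 37 °C; assay pH approximately 7.4.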

[3] = Hemolytic activity towards human erythrocytes is evaluated for magainin 2 at peptide concentration of 25 ug/mL; format: functional; outline: as §2
[4] = system: Salmonella enterica subsp. enterica serovar Anatum; test: Compound tested for the antimicrobial activity against S. a natum; format: functional, salmoneila anatum; outline: as §1
[5] = Hemolytic activity towards human erythrocytes is evaluated for magainin 2 at peptide concentration of 200 µg/mL; format: functional; outline: as §2
Enterobacter cloacae [6] = test: Compound tested for the antimicrobial activity against Enterobacter cloacae ROS; format: functional; outline: as §3
[7] = Hemolytic activity towards human erythrocytes is evaluated for magainin 2 at peptide concentration of 50 µg/mL; format: functional; outline: as §2
Staphylococcus aureus = test: Compound tested for in vitro susceptibility against ATCC strain 29213 of Staphylococcus aureus; format: functional; outline: as §1
Pseudomonas aeruginosa = test: Compound tested for in vitro susceptibility against ATCC strain 27853 of Pseudomonas aeruginosa; format: functional; conditions: ATCC 27853; outline: as §1
Enterobacter cloacae [8] = test: Compound tested for the antimicrobial activity against Enterobacter cloacae; format: functional; outline: as §1
Klebsiella pneumoniae = test: Compound tested for the antimicrobial activity against Klebsiella pneumoniae; format: functional; outline: as §3
Proteus mirabilis = test: Compound tested for the antimicrobial activity against Proteus mirabilis; format: functional; outline: as §1
Shigella flexneri = test: Compound tested for the antimicrobial activity against Shigella flexneri; format: functional; outline: as §3

MIC (Escherichia coli) | MIC [2] | MIC [4] | MIC (Enterobacter cloacae [6]) | MIC (Staphylococcus aureus) | MIC (Pseudomonas aeruginosa) | MIC (Enterobacter cloacae [8]) | MIC (Klebsiella pneumoniae) | MIC (Proteus mirabilis) | MIC (Shigella flexneri) | SMILES | Hemolysis [1] | Hemolysis [3] | Hemolysis [5] | Hemolysis [7]
25 µg/mL (≈ 10.5 µM) | < 0.39 µg/mL | > 100 µg/mL | 50 µg/mL (≈ 20.9 µM) | 50 µg/mL (≈ 20.9 µM) | 12.5 µg/mL (≈ 5.23 µM) | < 0.39 µg/mL | > 100 µg/mL | > 100 µg/mL | 12.5 µg/mL (≈ 5.23 µM) | CC(C)C[C@H](NC(=O)[C@H](Cc1c[nH]cn1)NC(=O)[C@H](CC(C)C)NC(=O)[C@H](Cc1c[nH]c2ccccc12)NC(=O)[C@H](Cc1c[nH]cn1)NC(=O)[C@H](Cc1c[nH]cn1)NC(=O)[C@H](C)NC(=O)[C@H](Cc1c[nH]c2ccccc12)NC(=O)[C@H](Cc1c[nH]cn1)NC(=O)[C@H](Cc1c[nH]cn1)NC(=O)[C@H](Cc1c[nH]c2ccccc12)NC(=O)[C@H](CC(C)C)NC(=O)[C@@H](N)Cc1c[nH]cn1)C(=O)N[C@@H](Cc1c[nH]c2ccccc12)C(=O)N[C@@H](Cc1c[nH]cn1)C(=O)N[C@@H](C)C(=O)N[C@@H](Cc1c[nH]c2ccccc12)C(=O)O (H-HLWHHWAHHWLHLWHAW-OH) | 0% | 0% | 0% | 0%
200 µg/mL (≈ 91.5 µM) |  |  |  | 200 µg/mL (≈ 91.5 µM) | > 200 µg/mL |  |  |  |  | CC(C)C[C@H](NC(=O)[C@H](CCCCN)NC(=O)[C@H](CCCCN)NC(=O)[C@H](Cc1c[nH]c2ccccc12)NC(=O)[C@H](CCCCN)NC(=O)[C@H](CCCCN)NC(=O)[C@H](CCCCN)NC(=O)[C@H](C)NC(=O)[C@H](CCCCN)NC(=O)[C@H](CCCCN)NC(=O)[C@H](Cc1c[nH]c2ccccc12)NC(=O)[C@H](C)NC(=O)[C@@H](N)CCCCN)C(=O)N[C@@H](C)C(=O)N[C@@H](CCCCN)C(=O)N[C@@H](CCCCN)C(=O)N[C@@H](Cc1c[nH]c2ccccc12)C(=O)O (H-KAWKKAKKKWKKLAKKW-OH) |  |  |  | 
> 200 µg/mL |  |  |  | > 200 µg/mL | > 200 µg/mL |  |  |  |  | CC(C)C[C@H](NC(=O)[C@H](CCCCN)NC(=O)[C@H](CCCCN)NC(=O)[C@H](CC(C)C)NC(=O)[C@H](CC(C)C)NC(=O)[C@H](CCCCN)NC(=O)[C@H](CC(C)C)NC(=O)[C@H](CC(C)C)NC(=O)[C@H](CCCCN)NC(=O)[C@@H](N)CCCCN)C(=O)O (H-KKLLKLLKKL-OH) |  |  |  | 
50 µg/mL (≈ 31.4 µM) |  |  |  | 12.5 µg/mL (≈ 7.86 µM) | 50 µg/mL (≈ 31.4 µM) |  |  |  |  | NCCCC[C@H](NC(=O)[C@H](CCCCN)NC(=O)[C@H](Cc1c[nH]c2ccccc12)NC(=O)[C@H](Cc1c[nH]c2ccccc12)NC(=O)[C@H](CCCCN)NC(=O)[C@H](Cc1c[nH]c2ccccc12)NC(=O)[C@H](Cc1c[nH]c2ccccc12)NC(=O)[C@H](CCCCN)NC(=O)[C@@H](N)CCCCN)C(=O)N[C@@H](Cc1c[nH]c2ccccc12)C(=O)O (H-KKWWKWWKKW-OH) |  |  |  | 

Reference: ChEMBL document CHEMBL1126653, “Structure-function studies of amphiphilic antibacterial peptides” (1993)
